Publication PMC8068522 (European journal of nuclear medicine and molecular imaging, 2019)

Key:
PSMA(+) PC3 PIP cells [1] = experiment: clonogenic survival assay; format: cell-based, human; details: 48 h of incubation, colony formation
Method in brief: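 PSMA(+) PC3 PIP and PSMA(−) PC3 flu cells were exposed to HPLC-purified 177Lu radioligands for 48 h at 37 °C, then scored for colony formation (mean ± SD, n = 3). D0 was the activity concentration (kBq/mL) giving 37% survival.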

[2] = acute radiotoxicity after 8 weeks; format: in vivo, male NOD/SCID mice; details: 8 weeks post-treatment, 111 MBq
Method in brief: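 Tumour-bearing male NOD/SCID mice (PSMA(+) PC3 PIP flank, ~60–85 mm3, 14–18 days post-inoculation) got one 111 MBq tail-vein dose of 177Lu radioligand or saline. At 8 weeks, n = 3 per group underwent complete blood analysis (haemoglobin, white cells, neutrophils, platelets) and necropsy with H&E anatomic pathology at a phenotyping core.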

PSMA(+) PC3 PIP tumor = experiment: tissue biodistribution, PSMA; format: in vivo, mouse; details: 24 h
PSMA(+) PC3 PIP cells [3] = experiment: cell uptake and internalization; format: cell-based, human; details: initially; per 1 million cells
Method in brief: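 HPLC-purified 177Lu radioligands were incubated with PSMA(+) PC3 PIP cells for 1 h up to 24 h. Total cell-surface uptake and internalized fraction were expressed as percentage incubated dose per 1 million cells, mean ± SD, n = 3. Specificity was checked by blocking with excess (~10 μM) of a known PSMA inhibitor.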

[4] = test system: PSMA(+) PC3 PIP flank tumor model; experiment: PSMA-targeted radionuclide therapy in flank tumor model; format: in vivo, male NOD/SCID mice; details: single 111 MBq i.v.

With `O=C([O-])CN1CCN(CC(=O)[O-])CCN(CC(=O)NCC2CCC(C(=O)N[C@@H](Cc3ccc4ccccc4c3)C(=O)NCCCC[C@H](NC(=O)N[C@@H](CCC(=O)O)C(=O)O)C(=O)O)CC2)CCN(CC(=O)[O-])CC1.[177Lu+3]` (some centres unmarked) [177Lu-PSMA-617] the “D0 (37% survival)” value (PSMA(+) PC3 PIP cells [1]) was 24–32 kBq/mL, the parotid glands pathology [2] was “mild changes” and the platelets [2] was “significantly lower platelets than those in the other treatment groups”. The testes pathology [2] was “most severe degenerative changes and loss of seminiferous epithelium”, the kidney uptake (PSMA(+) PC3 PIP tumor) was under 0.5 ID/g and the “cell uptake within PSMA(+) PC3 PIP cells” value (PSMA(+) PC3 PIP cells [3]) was ~ 40 % of the incubated dose. The median survival [4] was 130 days and the “mice reaching a relative tumor volume > 4 times the initial volume” value [4] was “only one mouse”.
